The target of test [1] is T1, 5-hydroxytryptamine receptor 1F (Homo sapiens, UniProt P30939).
T1 sequence (P30939 whole entry): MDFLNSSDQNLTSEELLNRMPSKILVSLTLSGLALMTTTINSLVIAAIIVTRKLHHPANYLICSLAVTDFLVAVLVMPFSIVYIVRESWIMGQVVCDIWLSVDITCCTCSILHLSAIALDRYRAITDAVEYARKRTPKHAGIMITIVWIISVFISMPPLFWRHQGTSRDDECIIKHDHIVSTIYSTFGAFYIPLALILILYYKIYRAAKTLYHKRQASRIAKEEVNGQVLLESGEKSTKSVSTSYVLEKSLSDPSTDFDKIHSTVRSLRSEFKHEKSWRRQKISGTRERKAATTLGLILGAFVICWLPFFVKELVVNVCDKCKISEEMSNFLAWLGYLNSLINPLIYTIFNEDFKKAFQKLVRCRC
Kind of test: In vitro binding affinity was determined by radioligand binding assay using cell line expressing human 5-hydroxytryptamine 1F receptor. In short, it runs like this: (§1)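 Ki (nM) from radioligand binding on cell lines each expressing one human serotonin receptor subtype. Values are means of at least three determinations with SEM. ND: Ki not determined, when a 10⁻⁷ M test ligand gave <50% displacement of radioligand.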

Test [2] addresses T2, 5-hydroxytryptamine receptor 1A (Homo sapiens, UniProt P08908).
T2 sequence (P08908 whole entry): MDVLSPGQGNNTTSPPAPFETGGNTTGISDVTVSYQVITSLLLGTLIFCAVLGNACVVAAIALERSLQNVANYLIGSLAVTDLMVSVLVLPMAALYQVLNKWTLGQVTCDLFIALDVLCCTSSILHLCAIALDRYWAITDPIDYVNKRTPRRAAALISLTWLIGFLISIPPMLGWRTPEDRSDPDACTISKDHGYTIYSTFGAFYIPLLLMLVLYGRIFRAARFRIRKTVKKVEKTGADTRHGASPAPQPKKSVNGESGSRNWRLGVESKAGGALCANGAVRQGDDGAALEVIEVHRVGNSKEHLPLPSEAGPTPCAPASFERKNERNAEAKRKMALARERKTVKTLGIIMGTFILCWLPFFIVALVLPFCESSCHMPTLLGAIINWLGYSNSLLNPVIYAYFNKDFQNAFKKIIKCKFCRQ
Kind of test: In vitro binding affinity by radioligand binding assay using cell line expressing human 5-hydroxytryptamine 1A receptor. Summed up: as §1

Test [3] deals with 5-hydroxytryptamine receptor 1D (Homo sapiens, UniProt P28221). Kind of test: In vitro binding affinity by radioligand binding assay using cell line expressing human 5-hydroxytryptamine 1D receptor. In short, it runs like this: as §1
Sequence of 5-hydroxytryptamine receptor 1D (P28221 whole entry): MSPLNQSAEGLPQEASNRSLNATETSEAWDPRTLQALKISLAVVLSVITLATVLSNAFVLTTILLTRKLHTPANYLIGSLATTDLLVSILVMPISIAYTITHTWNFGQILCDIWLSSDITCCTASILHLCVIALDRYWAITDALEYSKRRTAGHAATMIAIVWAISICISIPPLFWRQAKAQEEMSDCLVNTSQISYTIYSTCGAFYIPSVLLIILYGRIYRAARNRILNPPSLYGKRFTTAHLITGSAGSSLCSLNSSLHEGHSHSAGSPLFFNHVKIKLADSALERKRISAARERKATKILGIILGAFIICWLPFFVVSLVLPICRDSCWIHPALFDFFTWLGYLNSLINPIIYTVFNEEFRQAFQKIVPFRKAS
Test [4] deals with 5-hydroxytryptamine receptor 1B (Homo sapiens, UniProt P28222). Kind of test: In vitro binding affinity by radioligand binding assay using cell line expressing human 5-hydroxytryptamine 1B receptor. Summed up: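 Ki (nM) from radioligand binding on cell lines each expressing one human serotonin receptor subtype. Values are means of at least three determinations with SEM.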
Sequence of 5-hydroxytryptamine receptor 1B (P28222 whole entry): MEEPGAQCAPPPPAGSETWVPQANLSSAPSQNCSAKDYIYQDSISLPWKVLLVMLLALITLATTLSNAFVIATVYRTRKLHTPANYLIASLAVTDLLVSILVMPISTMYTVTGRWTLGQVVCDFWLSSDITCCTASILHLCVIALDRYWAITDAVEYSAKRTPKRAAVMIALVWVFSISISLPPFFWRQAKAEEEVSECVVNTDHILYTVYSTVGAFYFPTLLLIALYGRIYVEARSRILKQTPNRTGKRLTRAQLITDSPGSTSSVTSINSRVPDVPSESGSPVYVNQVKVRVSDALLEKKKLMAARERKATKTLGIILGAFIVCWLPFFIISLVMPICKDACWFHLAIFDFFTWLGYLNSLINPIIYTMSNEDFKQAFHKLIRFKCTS
Test [5] deals with T3, 5-hydroxytryptamine receptor 1F (Homo sapiens) (UniProt P30939).
T3 sequence (whole entry): T1 sequence (P30939 whole entry)
Kind of test: Maximum stimulation of [35S]GTP-gamma-S, binding expressed relative to the maximal effect of 5-hydroxytryptamine […]. It is filed as functional. (GTPγS resists hydrolysis and so accumulates on activated G proteins.)

Test [6] deals with T1, 5-hydroxytryptamine receptor 1F. Kind of test: In vitro effective concentration for stimulation of [35S]GTP-gamma-S, binding in mouse LM(tk-)cells expressing the human 5-hydroxytryptamine 1F receptor. Type of test: functional.

By Ki is commonly meant the dissociation constant of the complex between target and ligand, obtained from inhibition or displacement. Higher therefore signals weaker binding. Consider `CN1CCC(c2c[nH]c3cnc(NC(=O)c4ccc(F)cc4)nc23)CC1`, for which the inhibitory constant (Ki) in test [1] was found to be 67 nM; in test [2], 200 nM; in test [3], 1900 nM; in test [4], 6000 nM.
Regarding `CN1CCC(c2c[nH]c3ccc(OS(C)(=O)=O)nc23)CC1`, the values for the Ki in test [1], in test [3] and in test [4] were 4.7 nM, 8 nM and 25 nM, respectively.
In test [1], `CCCCC(=O)Nc1ccc2[nH]cc(C3CCN(C)CC3)c2n1` had a Ki of 14 nM.
As for `COc1ccccc1C(=O)Nc1ccc2[nH]cc(C3CCN(C)CC3)c2n1`, the Ki in test [1] stood at 20 nM; in test [2], 20 nM; in test [4], 750 nM.
Take `CC(C)N1CCC(c2c[nH]c3ccc(NC(=O)c4ccc(F)cc4)nc23)CC1`: in test [1], the affinity corresponds to a Ki of 30 nM.
Consider `COc1ccc2[nH]cc(C3CCN(C)CC3)c2n1`, for which the Ki in test [1] was 23 nM; in test [3] it was 23 nM; in test [4], 110 nM.
As for `CN1CCC(c2c[nH]c3ccc(NC(=O)c4cccc(C#N)c4)nc23)CC1`, the Ki turned out to be 11 nM in test [1], 100 nM in test [2] and 590 nM in test [4].
Take `CN1CCC(c2c[nH]c3ccc(NC(=O)Nc4ccc(F)cc4)nc23)CC1`: the Ki in test [1] worked out at 11 nM; in test [3] it was 3.8 nM; in test [4] it was 3.2 nM.
Regarding `CNC(=O)Nc1ccc2[nH]cc(C3CCN(C)CC3)c2n1`, the Ki was 2.5 nM in test [1], 8.5 nM in test [3] and 14 nM in test [4].
The Emax is the maximal effect, on the per cent scale that the assay sets. Broadly, the EC50 is the concentration that produces a half-maximal response. Read a high EC50 as weaker potency. Compound `CN1CCC(c2c[nH]c3ccc(NC(=O)c4cccs4)nc23)CC1` returned a maximal effect (Emax) in test [5] of 61%. Further, the Ki worked out at 7.1 nM in test [1], 350 nM in test [2], 650 nM in test [3] and 390 nM in test [4]. Also, the EC50 in test [6] was 15 nM.
As to `CN1CCC(c2c[nH]c3ccc(NS(C)(=O)=O)nc23)CC1`, the results for the inhibition constant Ki in test [1], in test [3] and in test [4] were 19 nM, 380 nM and 610 nM, respectively.
`CCN1CCC(c2c[nH]c3ccc(NC(=O)c4ccc(F)cc4)nc23)CC1`: the Ki in test [1] was found to be 170 nM. In other words, the sub-micromolar range.
`Cc1ccc(C(=O)Nc2ccc3[nH]cc(C4CCN(C)CC4)c3n2)cc1`: the Ki is 12 nM in test [1] and 30 nM in test [2].
On to `CCNC(=O)Nc1ccc2[nH]cc(C3CCN(C)CC3)c2n1`, for which the figures for the Ki in test [1] and in test [3] were 3.8 nM and 40 nM, respectively.
For the compound `CN1CCC(c2c[nH]c3ccc(NC(=O)c4ccccc4[N+](=O)[O-])nc23)CC1`, the Ki was 19 nM in test [1], 64 nM in test [2] and 170 nM in test [3].
With `CC(=O)Nc1ncc2[nH]cc(C3CCN(C)CC3)c2n1`, the inhibition constant Ki in test [1] turned out to be 220 nM; in test [2], 780 nM; in test [3], 470 nM; in test [4], 2900 nM.
Compound `O=C(Nc1ccc2[nH]cc(C3CCNCC3)c2n1)c1ccc(F)cc1` registered an inhibition constant (Ki) in test [1] of 9.5 nM.
For the compound `Cc1ccccc1C(=O)Nc1ccc2[nH]cc(C3CCN(C)CC3)c2n1`, the Ki in test [1] came to 12 nM; in test [2] it was 106 nM; in test [3] it was 440 nM; in test [4], 150 nM.
Compound `CCC(=O)Nc1ccc2[nH]cc(C3CCNCC3)c2n1` yielded a Ki in test [1] of 35 nM. This lies in the double-digit nanomolar range.
For the compound `Cc1cccc(C(=O)Nc2ccc3[nH]cc(C4CCN(C)CC4)c3n2)c1`, the Ki in test [1] is 5.8 nM; in test [2], 100 nM; in test [3], 490 nM; in test [4], 1200 nM.
On the same counts, the results for `CN1CCC(c2c[nH]c3ccc(NC(=O)c4cccc(F)c4)nc23)CC1` are 11 nM, 135 nM, 690 nM and 1600 nM.
As for `CCN1CC=C(c2c[nH]c3ccc(NC(=O)c4ccc(F)cc4)nc23)CC1`, the Ki in test [1] is 25 nM.
Take `CCCCCCCC(=O)Nc1ccc2[nH]cc(C3CCN(C)CC3)c2n1`: the Ki in test [1] came to 20 nM; in test [3] it was 110 nM; in test [4] it was 32 nM.
On to `CN1CCC(c2c[nH]c3ccc(NC(=O)c4ccc([N+](=O)[O-])cc4)nc23)CC1`, for which the Ki came to 7.7 nM in test [1], 38 nM in test [2], 340 nM in test [3] and 270 nM in test [4].
Regarding `CCCCCC(=O)Nc1ccc2[nH]cc(C3CCN(C)CC3)c2n1`, in test [1], the Ki worked out at 13 nM.
On the same count and under the same terms, in the case of `CCCN1CCC(c2c[nH]c3ccc(NC(=O)c4ccc(F)cc4)nc23)CC1` it was 18 nM.
Compound `CN1CCC(c2c[nH]c3ccc(NC(=O)c4ccncc4)nc23)CC1` came in with an Emax in test [5] of 97%. For the same compound, the Ki in test [1] came to 8.4 nM; in test [2] it was 40 nM; in test [3], 420 nM; in test [4], 330 nM. This compound returned an EC50 in test [6] of 11 nM.
In test [5], `CN1CCC(c2c[nH]c3ccc(NC(=O)c4ccccn4)nc23)CC1` came in with an Emax of 63%. The Ki in test [1] came out at 6.3 nM; in test [2], 41 nM; in test [3] it was 820 nM; in test [4], 1000 nM. Moreover, the concentration giving a half-maximal response (EC50) in test [6] came to 25 nM.
`CN1CCC(c2c[nH]c3ccc(NC(=O)c4cccc([N+](=O)[O-])c4)nc23)CC1`: the Ki is 42 nM in test [1], 130 nM in test [2], 330 nM in test [3] and 390 nM in test [4].
As for `CC(=O)Nc1cc2c(C3CCN(C)CC3)c[nH]c2cn1`, the figures for the Ki in test [1], in test [2] and in test [3] were 210 nM, 2 nM and 39 nM, respectively.
As for `CN1CCC(c2c[nH]c3ccc(N)nc23)CC1`, the Ki came to 100 nM in test [1], 420 nM in test [3] and 800 nM in test [4].
With `CN1CCC(c2c[nH]c3ccc(NC(=O)c4ccc(F)cc4)cc23)CC1`, the Ki in test [1] is 2.1 nM; in test [2] it was 22 nM; in test [3], 430 nM.
For the compound `CN1CCC(c2c[nH]c3ccc(NS(=O)(=O)c4ccc(F)cc4)nc23)CC1`, the affinity in test [1], expressed as Ki, was 27 nM.
Regarding `COc1cccc(C(=O)Nc2ccc3[nH]cc(C4CCN(C)CC4)c3n2)c1`, the results for the Ki in test [1] and in test [2] were 16 nM and 98 nM, respectively.
As for `CN1CCC(c2c[nH]c3ccc(OS(=O)(=O)c4ccc(F)cc4)nc23)CC1`, the figures for the inhibition constant (Ki) in test [1] and in test [3] were 7.5 nM and 30 nM, respectively.
For `CN1CCC(c2c[nH]c3ccc(NC(=O)c4ccccc4F)nc23)CC1`, the Ki in test [1] turned out to be 19 nM; in test [2], 42 nM.
For the compound `CN1CCC(c2c[nH]c3ccc(NC(=O)C4CCCC4)nc23)CC1`, the Ki in test [1] was found to be 11 nM; in test [2], 2000 nM; in test [3], 740 nM; in test [4], 640 nM.
In the case of `CN1CCC(c2c[nH]c3ccc(NC(=O)c4ccco4)nc23)CC1`, in test [5], the Emax is 82%. Further, the Ki was found to be 13 nM in test [1], 560 nM in test [2], 930 nM in test [3] and 1100 nM in test [4]. A half-maximal response in test [6] (EC50) required 11 nM.
For the compound `CC(=O)Nc1ccc2[nH]cc(C3CCN(C)CC3)c2c1`, the Ki is 9.7 nM in test [1], 68 nM in test [2], 150 nM in test [3] and 390 nM in test [4].
In test [1], `CN1CCC(c2c[nH]c3ccc(NC(=O)C(C)(C)C)nc23)CC1` had an inhibition constant Ki of 62 nM.
Still for that read-out and setting: in the case of `CC(=O)Nc1ccc2[nH]cc(C3CCNCC3)c2n1` it was 45 nM.
With `CN1CCC(c2c[nH]c3ccc(NC(=O)c4ccoc4)nc23)CC1`, the Emax in test [5] was 88%. Moreover, the Ki in test [1] worked out at 4.6 nM; in test [2], 840 nM; in test [3], 1100 nM; in test [4], 930 nM. The same compound had an EC50 in test [6] of 11 nM.
As for `O=C(Nc1ccc2[nH]cc(C3CCN(CCc4ccccc4)CC3)c2n1)c1ccc(F)cc1`, the Ki in test [1] amounted to 75 nM.
In the case of `CN1CCC(c2c[nH]c3cnc(NC(=O)c4ccc(F)cc4)cc23)CC1`, the Ki came to 13 nM in test [1], 17 nM in test [2], 53 nM in test [3] and 80 nM in test [4].
Compound `CCCCN1CCC(c2c[nH]c3ccc(NC(=O)c4ccc(F)cc4)nc23)CC1` registered an inhibition constant (Ki) in test [1] of 14 nM.
The compound `CCN1CC=C(c2c[nH]c3ccc(NC(C)=O)nc23)CC1` displayed an inhibition constant Ki in test [1] of 21 nM.
For the compound `CN1CCC(c2c[nH]c3ccc(NC(=O)C4CCCCC4)nc23)CC1`, the Ki worked out at 20 nM in test [1] and 660 nM in test [2].
The compound `CN1CCC(c2c[nH]c3ccc(O)nc23)CC1` came in with a Ki in test [1] of 100 nM.
In the case of `CN1CCC(c2c[nH]c3ccc(NC(=O)c4ccc(Cl)cc4Cl)nc23)CC1`, the Ki worked out at 4.1 nM in test [1], 5.1 nM in test [2] and 83 nM in test [3].

Source of the values: ChEMBL document CHEMBL1145835, “Novel potent 5-HT(1F) receptor agonists: structure-activity studies of a series of substituted N-[3-(1-methyl-4-piperidinyl)-1H-pyrrolo[3,2-b]pyridin-5-yl]amides” (J Med Chem, 2003).
